Experimental data taken from paper PMC7888308 (ACS Pharmacology & Translational Science, 2021).
Numbering of substitutions follows the chain as printed. Values after ≈ are worked out from the molar mass of the structure shown.

Columns and labels:
wild-type UGT1A1 = target: T1, wild-type UGT1A1 (Homo sapiens, UniProt P22309); test: glucuronidation by wild-type UGT1A1 expressed in COS-7 cells; type: in vitro ADME; details: 20 μM drug, 24 h
T1 sequence (P22309 26-533): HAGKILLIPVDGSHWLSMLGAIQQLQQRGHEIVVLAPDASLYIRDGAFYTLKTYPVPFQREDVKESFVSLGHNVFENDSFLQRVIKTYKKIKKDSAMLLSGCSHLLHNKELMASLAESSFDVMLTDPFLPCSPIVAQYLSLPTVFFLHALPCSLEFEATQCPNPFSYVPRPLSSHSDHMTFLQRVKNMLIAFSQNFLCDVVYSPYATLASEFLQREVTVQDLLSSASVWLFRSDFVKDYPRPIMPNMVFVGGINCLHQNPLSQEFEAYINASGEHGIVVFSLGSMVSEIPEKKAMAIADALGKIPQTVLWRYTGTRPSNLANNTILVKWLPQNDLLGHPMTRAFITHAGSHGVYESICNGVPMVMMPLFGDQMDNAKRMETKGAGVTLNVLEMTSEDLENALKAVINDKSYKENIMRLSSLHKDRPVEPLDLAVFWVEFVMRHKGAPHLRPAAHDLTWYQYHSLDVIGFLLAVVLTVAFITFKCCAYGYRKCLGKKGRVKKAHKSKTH

UGT1A1 P152T = target: T2, UGT1A1 P152T (Homo sapiens, UniProt P22309, P152T); test: glucuronidation by UGT1A1 P152T expressed in COS-7 cells; type: in vitro ADME; details: 20 μM drug, 24 h, compared to wild-type UGT1A1
T2 sequence (P22309 26-533 P152T): T1 sequence (P22309 26-533) with P127T

human kidney microsomes = test: human kidney microsome metabolism experiment; type: in vitro ADME; details: CAB 10 μM, microsomes 0.5 mg/mL, UGT cofactor, 60 min, 37 °C
[1] = HPTN 077 participants, South Africa, Brazil, Malawi, United States; cited from earlier work
UGT1A9 H217Y = target: T3, UGT1A9 H217Y (Homo sapiens, UniProt O60656, H217Y); test: CAB glucuronidation by UGT1A9 H217Y expressed in COS-7 cells; type: in vitro ADME
T3 sequence (O60656 26-530 H217Y): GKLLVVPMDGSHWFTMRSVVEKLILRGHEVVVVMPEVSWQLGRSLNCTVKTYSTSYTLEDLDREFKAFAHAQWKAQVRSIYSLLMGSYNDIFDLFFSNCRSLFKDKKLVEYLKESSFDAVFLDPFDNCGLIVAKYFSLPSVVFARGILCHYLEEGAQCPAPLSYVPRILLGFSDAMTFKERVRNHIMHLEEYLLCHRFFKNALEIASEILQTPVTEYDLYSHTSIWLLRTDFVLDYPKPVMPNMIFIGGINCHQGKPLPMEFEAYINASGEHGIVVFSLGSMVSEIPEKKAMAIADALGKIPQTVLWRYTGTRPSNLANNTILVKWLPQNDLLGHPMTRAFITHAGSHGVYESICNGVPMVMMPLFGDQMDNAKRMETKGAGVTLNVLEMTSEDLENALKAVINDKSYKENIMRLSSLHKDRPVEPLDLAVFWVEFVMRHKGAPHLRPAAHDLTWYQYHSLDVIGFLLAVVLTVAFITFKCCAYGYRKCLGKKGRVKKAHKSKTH

UGT1A1 = details: reaction phenotyping; cited from earlier work
UGT1A9 R464G = target: T4, UGT1A9 R464G (Homo sapiens, UniProt O60656, R464G); test: CAB glucuronidation by UGT1A9 R464G expressed in COS-7 cells; type: in vitro ADME
T4 sequence (O60656 26-530 R464G): T3 sequence (O60656 26-530 H217Y) with Y192H, R439G

UGT1A9 wild-type = target: T5, UGT1A9 wild-type (Homo sapiens, UniProt O60656); test: CAB glucuronidation by UGT1A9 wild-type expressed in COS-7 cells; type: in vitro ADME
T5 sequence (O60656 26-530): T3 sequence (O60656 26-530 H217Y) with Y192H

human liver microsomes = test: human liver microsome metabolism experiment; type: in vitro ADME; details: CAB 10 μM, microsomes 0.5 mg/mL, UDPGA, 60 min, 37 °C
Outline: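 Pooled liver microsomes (50 mixed-sex donors, 0.5 mg/mL) were preincubated 5 min at 37 °C with test compound (10 μM) in 100 mM potassium phosphate, pH 7.4. A UGT reaction mixture containing 25 mM UDPGA plus alamethicin was added, and reactions ran 60 min at 37 °C. Acetonitrile quench, centrifugation, drying and methanol reconstitution followed. Glucuronide was detected by LC–MS/MS using the m/z 582 → 406 transition.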

[2] = pH 6.8 phosphate buffer at 20 °C; cited from earlier work
HIV integrase = details: in vitro assays; cited from earlier work
UGT1A9 = details: reaction phenotyping; cited from earlier work

Compound | glucuronidation in cells transfected with wild-type UGT1A1 (wild-type UGT1A1) | glucuronidated metabolite in cells expressing UGT1A1 P152T (UGT1A1 P152T) | metabolite formation in human kidney microsomes (human kidney microsomes) | tolerability [1] | formation of CAB-glucuronide by UGT1A9 H217Y (UGT1A9 H217Y; 24 h incubation with CAB) | CAB-glucuronide production by UGT1A9 H217Y (UGT1A9 H217Y; 48 h treatment with CAB) | fractional contribution of UGT1A1 to CAB metabolism (UGT1A1) | formation of CAB-glucuronide by UGT1A9 R464G (UGT1A9 R464G; 24 h incubation with CAB) | CAB-glucuronide production by UGT1A9 R464G (UGT1A9 R464G; 48 h treatment with CAB) | formation of CAB-glucuronide by UGT1A9 wild-type (UGT1A9 wild-type; 24 h incubation with CAB) | CAB-glucuronide production by UGT1A9 wild-type (UGT1A9 wild-type; 48 h treatment with CAB) | additional metabolites in human liver microsomes (human liver microsomes) | metabolite formed in human liver microsomes (human liver microsomes) | aqueous solubility [2] [µg/mL] | efficacy of inhibition of integrase-catalyzed viral DNA strand transfer (HIV integrase) | fractional contribution of UGT1A9 to CAB metabolism (UGT1A9)
C[C@@H]1CCO[C@H]2Cn3cc(C(=O)NCc4ccc(F)cc4F)c(=O)c(O)c3C(=O)N12 [DTG, dolutegravir] | readily glucuronidated | undetectable |  |  |  |  |  |  |  |  |  |  |  |  |  | 
C[C@H]1CO[C@@H]2Cn3cc(C(=O)NCc4ccc(F)cc4F)c(=O)c(O)c3C(=O)N12 [CAB, Cabotegravir] | readily glucuronidated | undetectable | observed the formation of CAB-glucuronide | well tolerated | not observed | able to detect | 0.67 | not observed | not detectable above the background | not observed | able to detect | no additional metabolites of CAB were detected | identified as CAB-glucuronide | 15 (≈ 37 µM) | low or subnanomolar | 0.33
CCc1c2c(nc3ccc(O)cc13)-c1cc3c(c(=O)n1C2)COC(=O)[C@]3(O)CC [SN-38, 7-ethyl-10-hydroxycamptothecin] |  | marked reduction |  |  |  |  |  |  |  |  |  |  |  |  |  | 
